Data from ChEMBL document CHEMBL1156914, “Novel inhibitors of dengue virus methyltransferase: discovery by in vitro-driven virtual screening on a desktop computer grid” (J Med Chem, 2010).

Columns and labels:
Genome polyprotein [1] = biological target: T1, Genome polyprotein (dengue virus type 2, UniProt P12823); experiment: Inhibition of Dengue virus type 2 NS5 RNA methyltransferase SAM site with 0.1 % TX100
[2] = Cytotoxicity against human A549 cells after 48 hrs; format: cell-based
dengue virus type 2 = experiment: Antiviral activity against Dengue virus type 2 infected in human A549 cells assessed as decrease in viral E protein production by cell-based flavivirus immunodetection assay; format: functional, organism-based
Genome polyprotein [3] = biological target: T1, Genome polyprotein; experiment: Inhibition of Dengue virus type 2 NS5 RNA methyltransferase SAM site
Genome polyprotein [4] = biological target: T1, Genome polyprotein; experiment: Inhibition of Dengue virus type 2 NS5 RNA methyltransferase RNA site
Genome polyprotein [5] = biological target: T1, Genome polyprotein; experiment: Inhibition of Dengue virus type 2 NS5 RNA methyltransferase RNA site with 0.1 % TX100
Summary of the method: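 Detergent-sensitivity variant of the SPA methyl-transfer assay: 0.1% Triton X-100 added to the reaction mix. Otherwise 25 nM DENV2 MTase, 40 nM biotinylated RNA, 20 min room-temperature preincubation, 0.56 μM [3H]AdoMet. Counts read after bead stop. Duplicate wells.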

Genome polyprotein [6] = biological target: T1, Genome polyprotein; experiment: Inhibition of Dengue virus type 2 NS5 RNA methyltransferase by spin-down assay
Genome polyprotein [7] = biological target: T1, Genome polyprotein; experiment: Inhibition of Dengue virus type 2 NS5 RNA methyltransferase at 8 nM enzyme concentration
Genome polyprotein [8] = biological target: T1, Genome polyprotein; experiment: Inhibition of Dengue virus type 2 NS5 RNA methyltransferase at 80 nM enzyme concentration

T1 sequence (P12823 2489-3388 limits assumed): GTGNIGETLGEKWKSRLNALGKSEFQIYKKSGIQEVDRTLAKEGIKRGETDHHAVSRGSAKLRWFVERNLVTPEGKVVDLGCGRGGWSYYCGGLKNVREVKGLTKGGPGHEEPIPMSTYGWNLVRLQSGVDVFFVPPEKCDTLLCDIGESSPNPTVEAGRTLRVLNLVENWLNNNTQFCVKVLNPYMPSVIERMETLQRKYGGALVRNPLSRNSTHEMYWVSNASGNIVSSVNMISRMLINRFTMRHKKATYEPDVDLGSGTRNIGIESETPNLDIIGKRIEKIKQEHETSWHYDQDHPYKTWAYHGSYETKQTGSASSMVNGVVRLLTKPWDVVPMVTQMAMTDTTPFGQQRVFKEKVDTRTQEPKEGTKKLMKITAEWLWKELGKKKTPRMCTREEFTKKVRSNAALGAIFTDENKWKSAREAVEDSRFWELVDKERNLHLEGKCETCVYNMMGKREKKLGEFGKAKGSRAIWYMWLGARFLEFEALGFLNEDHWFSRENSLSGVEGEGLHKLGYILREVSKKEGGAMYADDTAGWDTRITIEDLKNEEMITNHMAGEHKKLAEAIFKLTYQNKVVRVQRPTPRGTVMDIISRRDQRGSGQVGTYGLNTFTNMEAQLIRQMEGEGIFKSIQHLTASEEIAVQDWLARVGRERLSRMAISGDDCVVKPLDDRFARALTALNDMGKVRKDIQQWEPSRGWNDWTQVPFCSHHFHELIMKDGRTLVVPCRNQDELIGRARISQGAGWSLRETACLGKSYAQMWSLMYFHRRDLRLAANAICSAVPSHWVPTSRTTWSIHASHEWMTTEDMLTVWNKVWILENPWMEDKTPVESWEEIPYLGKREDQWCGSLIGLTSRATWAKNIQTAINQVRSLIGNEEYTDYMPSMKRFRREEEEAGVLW

SMILES	IC50 (Genome polyprotein [1]) [µM]	IC50 (Genome polyprotein [3]) [µM]	IC50 (Genome polyprotein [4]) [µM]	IC50 (Genome polyprotein [5]) [µM]	further results
O=C(O)c1cnc2c([N+](=O)[O-])cccc2c1O	14.3	14.3			CC50 at 48 h [2]: > 100 µM; EC50 (dengue virus type 2): > 100 µM
O=C(O)c1ccc(S(=O)(=O)c2ccc(C(=O)O)cc2)cc1	> 100	29.9			
NC(=O)C1=CN(Cc2ccccc2)C=CC1	> 100	25.3			
Cc1cc(C(=O)CSc2nc(N)cc(=O)[nH]2)c(C)n1Cc1ccc2c(c1)OCO2	> 100	16.1			
O=C(CCCCC(=O)N/N=C/c1ccc(O)cc1O)N/N=C/c1ccc(O)cc1O	> 25	4.29			
Cc1ccccc1COc1ccc(C(=O)[C@@H]2C(=O)C(=O)N(Cc3ccncc3)[C@H]2c2cccc(O)c2)cc1	> 100	9.62			
O=C(O)CCC(=O)N1NC(c2c(O)nc3ccc(Cl)cc3c2-c2ccccc2)=C[C@@H]1c1ccc(Br)cc1			4.42	44.5	CC50 at 48 h [2]: > 100 µM; EC50 (dengue virus type 2): > 100 µM
O=C(O)COc1ccccc1/C=N\NC(=O)Cc1csc(Nc2cccc(C(F)(F)F)c2)n1			12.4	> 100	
O=C(Cn1ccc(=O)[nH]c1=O)Nc1ccc(O)c([N+](=O)[O-])c1	> 100	29			
Cc1cc(/C=N\NC(=O)Nc2ccccc2)c(C)n1-c1cc(C(=O)O)cc(C(=O)O)c1			20.3	> 100	
Cc1ccc(C23CC4CC(CC(C(=O)Nc5cccc(C(=O)O)c5)(C4)C2)C3)cc1			37.5	> 100	
O=C(O)c1cccc(NC(=O)c2ccc(CSc3ccc(Br)cc3)cc2)c1			7.99	> 100	
COc1ccc(/C=C2/CN(CCCC(=O)O)C(=O)C2=O)cc1	4.47	8.78			CC50 at 48 h [2]: > 100 µM; IC50 (Genome polyprotein [6]): 10.5 µM; EC50 (dengue virus type 2): > 100 µM
O=S(=O)(O)c1cccc(NNc2ccc(Nc3ccccc3)cc2)c1			7.56	7.14	CC50 at 48 h [2]: > 100 µM; IC50 (Genome polyprotein [7]): 7.62 µM; IC50 (Genome polyprotein [6]): 10.7 µM; EC50 (dengue virus type 2): > 100 µM; IC50 (Genome polyprotein [8]): 10.2 µM
Cc1c(CC(=O)N[C@@H](Cc2c[nH]c3ccc(O)cc23)C(=O)O)c(=O)oc2cc3occ(C(C)(C)C)c3cc12			11.9	> 100	
COc1cc(/C=C2/NC(=O)N(Cc3ccc(Cl)cc3Cl)C2=O)ccc1O[C@H](C)C(=O)O			11.3	> 100	
O=C1NC(=O)/C(=C\c2ccc(O)cc2)N1	> 100	27.6			

SMILES	IC50 (Genome polyprotein [1]) [µM]	IC50 (Genome polyprotein [3]) [µM]	IC50 (Genome polyprotein [4]) [µM]	IC50 (Genome polyprotein [5]) [µM]	further results
O=C(O)c1ccccc1/C=N/NC(=O)c1cc(-c2ccco2)nc2ccccc12			4.8	4.91	CC50 at 48 h [2]: > 100 µM; IC50 (Genome polyprotein [6]): 4.34 µM; EC50 (dengue virus type 2): > 100 µM
CCN(CC)c1ccc(/C=N\Nc2ccc(Cl)c(C(=O)O)c2)c(O)c1			13.5	87.1	CC50 at 48 h [2]: 75.1 µM; EC50 (dengue virus type 2): 50 µM
O=S(=O)(Nc1ccccc1)c1cc(S(=O)(=O)Nc2ccccc2)c2cc(O)ccc2c1	> 100	21.1			
CCOc1cc(/C=C2\C(=O)N(c3ccc4ccccc4c3)N=C2C)ccc1OCCC(=O)O			7.11	> 100	
O=C(N/N=C\c1ccccc1C(=O)O)c1ccc(COc2ccc3ccccc3c2)cc1			8.81	> 100	
O=C(O)COc1ccc(Br)cc1/C=C1\CC/C(=C\c2cc(Br)ccc2OCC(=O)O)C1=O			2.81	19.5	CC50 at 48 h [2]: > 100 µM; EC50 (dengue virus type 2): > 100 µM
O=C(O)c1ccccc1C(=O)Nc1nc(-c2ccc3ccccc3c2)cs1			14.5	> 100	
O=C(c1cccc([N+](=O)[O-])c1)c1no[n+]([O-])c1C(=O)c1cccc([N+](=O)[O-])c1	> 100	31.4			
O=C1C(=O)N(Cc2cccnc2)[C@H](c2cccc(Oc3ccccc3)c2)/C1=C(/O)c1ccco1	> 100	12.8			
Cc1ccc(Cl)cc1NS(=O)(=O)c1ccc(NS(=O)(=O)c2ccc3ccccc3c2)cc1			9.28	64.2	CC50 at 48 h [2]: 22.7 µM; EC50 (dengue virus type 2): 12 µM
N#Cc1c(NC(=O)c2cccc(S(=O)(=O)Nc3ccc(C(=O)O)cc3)c2)sc2c1CCCC2			17.6	> 100	
COc1ccc(CN(CC[C@@H](c2ccccc2)c2ccco2)C(=O)c2ccoc2)cc1	> 25	2.91			
COc1cc(NS(=O)(=O)c2ccc(NC(=O)/C=C/c3cccc4ccccc34)cc2)nc(OC)n1			6.83	> 100	
Cc1ccc(C)c(C(=O)C2=C(O)C(=O)N(CCc3ccccc3)[C@@H]2c2ccc(O)cc2)c1	> 100	9.84			
COc1cc(CNc2ccc(C(=O)O)cc2)ccc1OCc1ccccc1Cl			13.2	> 100	
COc1ccc2c(c1)C(CC(=O)O)CN2Cc1ccccc1 (stereo unspecified)	> 100	27.5			
Cc1cc(O)c2c(c1)C(=O)c1cc(O)cc(O)c1C2=O [EMODIN]	79.8	16.9			CC50 at 48 h [2]: 30.7 µM; EC50 (dengue virus type 2): 10.9 µM
